# Published values gathered from unrelated publications.
# Target: BDNF/NT-3 growth factors receptor (NTRK2, Homo sapiens, UniProt Q16620)
Structure (SMILES),assay,conditions,measurement,value
CC(C)(C)c1cc(C=C(C#N)C#N)cc(Br)c1O,"enzyme activity, inhibitor",0.5 µM,remaining activity,90.9%
Cn1cc(-c2cc(F)cc(N3CCn4c(cc5c4CCCC5)C3=O)c2CO)cc(Nc2ccc(N3CCN(C4COC4)CC3)cn2)c1=O,"enzyme activity, inhibitor",0.1 µM,inhibition,11%
COc1ncccc1-c1cnn2ccc(N3CCN(C(=O)OC(C)C)CC3)nc12,"binding, competition with immobilised ligand",1 µM,remaining binding,40%
COc1cc(Nc2ncc(F)c(Nc3ccc4c(n3)NC(=O)C(C)(C)O4)n2)cc(OC)c1OC,"binding, competition with immobilised ligand",10 µM,inhibition,95%
Nc1ncc(-c2nc(N3CCOCC3)nc(N3CCOCC3)n2)c(C(F)F)n1,"cell-free assay, competition with immobilised ligand",10 µM,remaining binding,74%
Cc1nn(C)cc1-c1nc2c(N3CCN(Cc4ccc(Cl)cc4)CC3)c(Cl)cnc2[nH]1,"binding, competition with immobilised ligand",1 µM,remaining binding,44%
C#Cc1n[nH]c2c(-c3cn(C(C)c4ccccn4)c(=O)[nH]c3=O)cc(F)cc12 (centres unmarked),"enzyme activity, inhibitor",1 µM,inhibition,2.8%
N#CC1(c2ccccn2)CCN(Cc2cc(C(=O)O)c(=O)n3ccccc23)CC1,"cell-free assay, competition with immobilised ligand",1 µM,remaining binding,84%
C#Cc1n[nH]c2c(-c3cn([C@@H](C)c4ccccc4)c(=O)[nH]c3=O)cc(F)cc12,"enzyme activity, inhibitor",0.1 µM,inhibition,6.2%
Cn1cncc1[C@](O)(COc1ccc(C#N)cc1-c1ccc(OC(F)(F)F)cc1)c1ccc(C#N)cc1,"cell-free assay, competition with immobilised ligand",1 µM,remaining binding,92%
O=c1[nH]c2ccccc2n1C1CCN(Cc2ccc(-c3[nH]c4cc5ncnc5cc4nc3-c3ccccc3)cc2)CC1,cell-free assay,0.5 µM,remaining signal,99.4%
